MIN6 prolif: inducers of MIN6 beta-cell proliferation, primary screen, ATP luminescence, uHTS; proliferation, % at 10 µM; MIN6 cells proliferation, ATPlite luminescence, 48 h; cells starved in 0.2% serum; 100% = growth in 10% serum; AID 2380, 2010; hit rate 0.29% among 330,000;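 active = compounds whose signal lies at least 3.5 SD above the mean of all wells on their plate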
iPSC survival up: enhancers of single-cell hiPSC survival, primary screen, ATPlite luminescence. 100% = ROCK inhibitor wells, 0% = DMSO. survival enhancement, % at 20 µM. AID 602274, 2012. hit rate 0.044% among 360,000; in the data active = survival enhancement above about 18%;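 note: cells exposed to compounds for 16 hours before the ATP read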
Apaf-1 inh: inhibitors of human Apaf-1 apoptosome, primary screen, biochemical, DEVD-Rh110 fluorescence, uHTS; inhibition, % at 20 µM; reconstituted apoptosome caspase-3 activity; Apoptotic protease-activating factor 1 (Homo sapiens), O14727; AID 489030, 2010; hit rate 0.71% among 330,000; active = inhibition of at least 40% at 20 µM
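detection = Rh110 fluorescence intensity | test system = biochemical Apaf-1 apoptosome reconstitution | also added = cytochrome c and DEVD-Rh110 substrate | schedule = 30 min plus 50 min, RT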
MPTP inh: mitochondrial permeability transition pore inhibitors, primary screen, biochemical, isolated mouse mitochondria, absorbance; inhibition, % at 10 µM; AID 602449, 2012; hit rate 1.4% among 360,000; Ca2+ swelling absorbance, 30 min;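 active = inhibition of 50% or more, scaled per plate between neutral and stimulator controls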
UBC13 inh: UBC13 polyubiquitin chain formation inhibitors, primary screen, biochemical, TR-FRET, uHTS; Ubiquitin-conjugating enzyme E2 N (Homo sapiens), P61088; inhibition, % at 20 µM; hit rate 0.47% among 330,000; AID 485273, 2010; in the data active = inhibition above about 45%, passing the limit was not always enough
Target sequence (P61088 whole entry, looked up): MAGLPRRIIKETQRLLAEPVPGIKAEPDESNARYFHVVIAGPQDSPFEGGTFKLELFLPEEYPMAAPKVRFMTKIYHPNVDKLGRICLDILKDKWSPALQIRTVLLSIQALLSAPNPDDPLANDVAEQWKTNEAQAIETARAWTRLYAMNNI
Granule exo inh: LAMP-1 surface exposure blockers, TALL-104 cells – cell-based, flow cytometry, MLPCN library, primary screen. TALL-104 LAMP-1 surface exposure; cells stimulated with thapsigargin and PMA. inhibition, % at 10 µM. hit rate 0.66% among 360,000. AID 651702, 2012;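 active = inhibition above about 55%, limit read from the data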
Casp3 UBC13 ctr: CASP3 inhibitor validation, counterassay for project on UBE2N polyubiquitination blockers, biochemical, one dose; hit rate 4% among 1,400; inhibition, % at 20 µM; shares compounds with UBC13 inh; AID 488856, 2010; Recombinant caspase-3, Caspase-Glo 3/7 luminescence, 60 min;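 active = mean inhibition across replicates above about 26%, limit read from the data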
Target sequence (P42574 whole entry, looked up): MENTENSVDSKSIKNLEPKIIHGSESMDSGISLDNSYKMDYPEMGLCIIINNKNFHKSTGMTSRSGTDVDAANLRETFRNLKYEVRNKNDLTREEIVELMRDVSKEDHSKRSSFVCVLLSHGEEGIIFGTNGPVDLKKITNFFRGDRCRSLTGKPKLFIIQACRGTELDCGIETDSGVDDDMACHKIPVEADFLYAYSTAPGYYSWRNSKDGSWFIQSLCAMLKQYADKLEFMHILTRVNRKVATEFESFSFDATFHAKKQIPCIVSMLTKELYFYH
UBC13 conf: UBC13 polyubiquitination inhibitors, single-point retest, confirmation, biochemical, TR-FRET, single concentration. shares compounds with UBC13 inh. inhibition, % at 10 µM. hit rate 68% among 1,400. AID 488859, 2010; in the data active = inhibition above about 45%
Apaf-1 inh conf: Apaf-1 inhibitors, single-dose retest, confirmation, biochemical, fluorescence, DEVD-Rh110, 20 µM | shares compounds with Apaf-1 inh | reconstituted apoptosome, caspase-3 DEVD-Rh110 fluorescence | inhibition, % at 20 µM | hit rate 25% among 1,800;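 active = mean inhibition of at least 40% at 20 µM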
Rh110 quench: Rh110 fluorescence interference by putative Apaf-1 inhibitors, confirmation, artefact control for Apaf-1 inhibitor project, biochemical, 20 µM; shares compounds with Apaf-1 inh; AID 504615, 2011; quenched caspase reaction; 1,800 tested, under 10 active; activation (fluorescence interference), % at 20 µM;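 active = signal rise of 40% or more at 20 µM, treated as a fluorescence artifact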
Apaf1 inh interf: fluorescence interference of Apaf-1 inhibitor hits, dose response, artefact control for Apaf-1 inhibitor project; shares compounds with Apaf-1 inh; 460 tested, under 10 active; fluorescence interference counterscreen, Apaf-1 assay format; IC50, µM; call rule not given here
Numbers stand for hits; . = inactive; / = no result shown. The list is not random: actives were taken first. Their share in the collection is about 3%.

SMILES	MIN6 prolif	iPSC survival up	Apaf-1 inh	MPTP inh	UBC13 inh	Granule exo inh	Casp3 UBC13 ctr	UBC13 conf	others
CC(=O)Nc1cccc(NC(=O)CSc2ncc(C(=O)Nc3ccccc3)c(=O)n2C)c1	.	.	.	.	82.1	.	95.4	86.1
Cn1c(=O)c2c(ncn2Cc2ccc(Cl)cc2)n(C)c1=O	.	.	.	.	57	.	.	53
COc1ccc(N(C)S(=O)(=O)c2cccc(C(=O)NCc3ccc(C)cc3)c2)cc1	.	.	.	.	.	.	/	/
Cc1nc2ccccc2n1C1CCN(CC(=O)Nc2ccccc2Br)CC1	.	.	.	.	58	.	.	74
CCN(CC)CCOC(=O)c1ccc(N/C=C(/C#N)c2nc(-c3ccc(OC)c(OC)c3)cs2)cc1	.	.	55.3	.	117.2	63.9	.	137.9	Apaf-1 inh conf=67.3;Rh110 quench=.;Apaf1 inh interf=.
CCOc1ccc(C(=O)NCC(=O)Nc2ncccc2C)cc1OCC	.	.	.	.	.	.	/	/
CCCCN(C)CCNC(=O)c1ccc(Cn2c(=S)[nH]c3ccc(Br)cc3c2=O)cc1	.	.	.	.	48.3	.	33.5	48.2
Cn1c(=O)c2sccc2n2c(CCCC(=O)NCCc3ccccc3)nnc12	.	.	.	.	.	.	/	/
CCC[C@@H](CN1CCC[C@H]1CN1C(N)=NC[C@@H]1Cc1ccccc1)N1C[C@@H](Cc2ccccc2)N(CCCC2CCCC2)C1=N	.	.	70.1	.	64.6	.	.	58.4	Apaf-1 inh conf=.;Rh110 quench=.
COc1ccc(N2C(=O)[C@@H]3[C@H](C2=O)[C@H]2C=CC=NN2[C@@H]3C(=O)Nc2ccc(Cl)cc2)cc1	.	.	.	.	.	.	/	/
CCC[C@@H](CN1CCC[C@H]1CN1C(N)=NC[C@H]1CC(C)C)N1C[C@@H](Cc2ccccc2)N(CCc2ccc(Cl)c(Cl)c2)C1=N	.	.	68.3	.	82.4	.	.	89.0	Apaf-1 inh conf=.;Rh110 quench=.
COc1ccc(S(=O)(=O)N2CCN(c3ccc4nnc(-c5ccccc5)n4n3)CC2)cc1	.	.	64.9	.	51.2	.	.	.
CC[C@]12c3[nH]c4ccc(OC)cc4c3CCN1C(=O)C(CC(=O)NCc1ccco1)C[C@@H]2C(=O)N1CCN(C(=O)c2ccco2)CC1 (some centres not stated)	/	.	.	.	/	.	/	/
CCc1cccc(NC(=O)Cn2ncn3c(cc4ccccc43)c2=O)c1	.	.	.	.	.	.	/	/
COC(=O)C1=C(C)N(Cc2ccccc2)C(=NCc2ccccc2)N[C@H]1c1cccc(F)c1	.	.	41.2	.	67.2	.	.	.	Apaf-1 inh conf=.;Rh110 quench=.
COc1ccc(NC(=O)c2cc(C3CCCCN3S(=O)(=O)Cc3ccccc3)on2)c(C)c1 (configuration not stated)	/	.	/	.	/	.	/	/
COc1ccc(N(CC(=O)Nc2ccc(OC)c(OC)c2)S(=O)(=O)c2ccccc2)cc1Cl	.	.	.	.	.	.	/	/
COc1ccc(S(=O)(=O)N2CCOC23CCN(S(=O)(=O)c2cc(F)ccc2F)CC3)cc1	.	.	.	.	.	.	/	/
O=C1c2cccc3cccc(c23)N1Cc1cccc(F)c1	.	.	.	.	76.4	.	.	90.2
CC(C)[C@H](CN1CCC[C@H]1CN1C(N)=NC[C@H]1C(C)C)N1C[C@@H](Cc2ccccc2)N(CCCC2CCCC2)C1=N	.	.	63.1	.	69.5	.	.	69.3	Apaf-1 inh conf=.;Rh110 quench=.
Cc1cc(NC2=CC(=O)C(=O)c3ccccc32)no1	/	.	/	.	/	.	/	/
Cc1onc(-c2ccccc2)c1C(=O)OCC(=O)N(CC(C)C)c1c(N)n(Cc2ccccc2)c(=O)[nH]c1=O	.	.	.	.	.	.	/	/
C#CCOCCOCCOCCNc1nc(N2CCN(C(=O)[C@H](CCCCN)n3cc(CN)nn3)CC2)nc(N2CCN(C(=O)[C@H](CCC(=O)O)n3cc([C@@H](N)CCCCN)nn3)CC2)n1	.	.	.	.	105	.	.	114
O=C(NCc1ccc(OC(F)(F)F)cc1)C1CC(c2cccc(F)c2)=NO1 (configuration not stated)	.	.	.	.	.	.	/	/
CC(C)(C)N(Cc1ccccc1)C(=O)COC(=O)C1CC(=O)N(Cc2ccccc2)C1 (configuration not stated)	/	.	/	.	/	.	/	/
SMILES	MIN6 prolif	iPSC survival up	Apaf-1 inh	MPTP inh	UBC13 inh	Granule exo inh	Casp3 UBC13 ctr	UBC13 conf	others
CCC[C@@H](CN1CCC[C@H]1CN1C(N)=NC[C@@H]1Cc1ccccc1)N1C[C@@H]([C@H](C)CC)N(CCc2ccc(Cl)c(Cl)c2)C1=N	.	.	67.4	.	73.6	.	.	73.5	Apaf-1 inh conf=.;Rh110 quench=.
CCC[C@@H](CN1CCC[C@H]1CN1C(N)=NC[C@H]1CC(C)C)N1C[C@@H](Cc2ccccc2)N(CCCC2CCCC2)C1=N	.	.	59.0	.	76.8	.	.	82.8	Apaf-1 inh conf=.;Rh110 quench=.
NC(=O)[C@@H]1CCCCNc2c(F)cc([N+](=O)[O-])cc2C(=O)N[C@@H](CCCN=C(N)N)C(=O)NCC(=O)N1	.	.	.	.	.	.	/	/
CCN1CCN(Cc2ccc(NC(=O)c3ccc(C)c(NC(=O)c4cc(-c5ccc(Br)cc5)n[nH]4)c3)cc2C(F)(F)F)CC1	.	.	45.3	.	71.9	.	.	64.8	Apaf-1 inh conf=.;Rh110 quench=.
COC(=O)c1ccc2nc(-c3ccc(C)cc3)c(CC3CCCCC3)n2c1	/	.	/	.	/	.	/	/
CCN(CC)CCOC(=O)c1ccc(N/C=C(/C#N)c2nc(-c3cccc(OC)c3)cs2)cc1	.	.	55.4	.	98.6	.	.	.	Apaf-1 inh conf=.;Rh110 quench=.
C[C@@H]1CN(S(=O)(=O)C(C)(C)C)[C@H](CCO)/C1=C\c1ccccc1	/	.	/	.	/	.	/	/
Cc1ccc(-c2csc3nc4c5ccccc5c(NCCCN(C)C)nn4c(=O)c23)cc1	.	.	41.9	.	96.8	.	.	100.5	Apaf-1 inh conf=57.7;Rh110 quench=.;Apaf1 inh interf=.

Screening data from PubChem BioAssay.
